Source: ChEMBL document CHEMBL1275584, “Genetically engineered lipopeptide antibiotics related to A54145 and daptomycin with improved properties” (Antimicrob Agents Chemother, 2010)
Converted amounts (≈) assume the structure as drawn.

How the values were obtained:
Staphylococcus aureus [1] = test: Antibacterial activity against Staphylococcus aureus 42 in absence of 1% bovine pulmonary surfactant by CLSI method; type: functional; conditions: Staphylococcus aureus, 42, Pulmonary surfactant
In short: (§1)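 Broth MIC in Mueller-Hinton broth with 50 mg/liter CaCl2, run with or without 1% bovine pulmonary surfactant, following CLSI methods. Colonies came from frozen stocks streaked on sheep-blood tryptic soy agar (37°C, ~24 h). Incubation was at 37°C with rotation at 200 rpm. The ratio is MIC with surfactant divided by MIC without.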

Enterococcus faecalis [2] = test: Antibacterial activity against daptomycin sensitive Enterococcus faecalis 201 by CLSI method; type: functional; in short: as §1
Streptococcus pneumoniae [3] = test: Antibacterial activity against daptomycin sensitive Streptococcus pneumoniae 402 by CLSI method; type: functional
In short: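 S. pneumoniae MIC in CaCl2-supplemented Mueller-Hinton broth (50 mg/liter) with 5% lysed horse blood, following CLSI methods. Colonies were grown on sheep-blood agar at 37°C under 5% CO2. Assay incubation was at 37°C under 5% CO2 without aeration.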

Staphylococcus aureus [4] = test: Antibacterial activity against Staphylococcus aureus 42 in presence of 1% bovine pulmonary surfactant by CLSI method; type: functional; conditions: Staphylococcus aureus, 42, Pulmonary surfactant; in short: as §1
Enterococcus faecium [5] = test: Antibacterial activity against daptomycin resistant Enterococcus faecium 384 by CLSI method; type: functional
In short: (§2)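 MICs were determined by CLSI broth methods in Mueller-Hinton broth with 50 mg/liter CaCl2, with or without 1% bovine pulmonary surfactant. Inocula came from single colonies streaked from glycerol stocks onto blood agar and grown at 37°C for ~24 h. Cultures were incubated at 37°C with rotation at 200 rpm.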

Enterococcus faecium [6] = test: Antibacterial activity against daptomycin sensitive Enterococcus faecium 14 by CLSI method; type: functional; in short: as §1
Staphylococcus aureus [7] = test: Antibacterial activity against daptomycin sensitive and methicillin susceptible Staphylococcus aureus 42 by CLSI method; type: functional; in short: as §2
Staphylococcus aureus [8] = test: Ratio of MIC for Staphylococcus aureus 42 in presence of 1% bovine pulmonary surfactant to MIC for Staphylococcus aureus 42 in absence of 1% bovine pulmonary surfactant; type: functional; in short: as §1
Escherichia coli = test: Antibacterial activity against imp4213 mutant Escherichia coli BAS849 by CLSI method; type: functional; in short: as §2
Staphylococcus aureus [9] = test: Antibacterial activity against daptomycin sensitive and methicillin resistant Staphylococcus aureus 399 by CLSI method; type: functional; in short: as §2
Enterococcus faecalis [10] = test: Antibacterial activity against daptomycin resistant Enterococcus faecalis 312 by CLSI method; type: functional; in short: as §2
Staphylococcus aureus [11] = test: Antibacterial activity against methicillin resistant Staphylococcus aureus 1616 by CLSI method; type: functional; in short: as §2
Staphylococcus aureus [12] = test: Antibacterial activity against daptomycin resistant Staphylococcus aureus 1695 by CLSI method; type: functional; in short: as §2
Staphylococcus aureus [13] = test: Antibacterial activity against daptomycin sensitive and methicillin resistant Staphylococcus aureus MW2 by CLSI method; type: functional; in short: as §2
Streptococcus pneumoniae [14] = test: Antibacterial activity against Streptococcus pneumoniae infected in CD1 mouse pneumonia model assessed as lung bacterial load at 25 mg/kg, sc administered at 1 and 4 hrs after bacterial challenge measured 24 hrs post infection (reference value: 2.69x10^8 CFU/ml); conditions: route subcutaneous
Streptococcus pneumoniae [15] = test: Antibacterial activity against Streptococcus pneumoniae infected in CD1 mouse pneumonia model assessed as lung bacterial load at 6.25 mg/kg, sc administered at 1 and 4 hrs after bacterial challenge measured 24 hrs post infection (reference value: 2.69x10^8 CFU/ml); conditions: route subcutaneous
Streptococcus pneumoniae [16] = test: Antibacterial activity against Streptococcus pneumoniae infected in CD1 mouse pneumonia model assessed as lung bacterial load at 12.5 mg/kg, sc administered at 1 and 4 hrs after bacterial challenge measured 24 hrs post infection (reference value: 2.69x10^8 CFU/ml); conditions: route subcutaneous

| Compound | MIC (Staphylococcus aureus [1]) | MIC (Enterococcus faecalis [2]) | MIC (Streptococcus pneumoniae [3]) | MIC (Staphylococcus aureus [4]) | MIC (Enterococcus faecium [5]) | MIC (Enterococcus faecium [6]) | MIC (Staphylococcus aureus [7]) | Ratio (Staphylococcus aureus [8]) | MIC (Escherichia coli) | MIC (Staphylococcus aureus [9]) | MIC (Enterococcus faecalis [10]) | MIC (Staphylococcus aureus [11]) | MIC (Staphylococcus aureus [12]) | MIC (Staphylococcus aureus [13]) | CFU/ml (Streptococcus pneumoniae [14]) | CFU/ml (Streptococcus pneumoniae [15]) | CFU/ml (Streptococcus pneumoniae [16]) |
| --- | --- | --- | --- | --- | --- | --- | --- | --- | --- | --- | --- | --- | --- | --- | --- | --- | --- |
| CC[C@H](C)[C@@H]1NC(=O)[C@H]([C@H](C)CC(=O)O)NC(=O)[C@@H](CC(N)=O)NC(=O)CNC(=O)[C@@H]([C@H](OC)C(=O)O)NC(=O)[C@@H](CO)NC(=O)[C@H](CC(=O)O)NC(=O)[C@H](C)NC(=O)CN(C)C(=O)[C@@H](NC(=O)[C@@H](NC(=O)[C@@H](CCC(=O)O)NC(=O)[C@H](Cc2c[nH]c3ccccc23)NC(=O)CCCCCCCC(C)C)[C@H](O)C(N)=O)[C@H](C)OC1=O | 1 µg/mL (≈ 0.613 µM) | 4 µg/mL (≈ 2.45 µM) | 0.25 µg/mL (≈ 0.153 µM) | 16 µg/mL | 32 µg/mL (≈ 19.6 µM) | 4 µg/mL (≈ 2.45 µM) | 1 µg/mL (≈ 0.613 µM) | 16 | 16 µg/mL (≈ 9.81 µM) | 1 µg/mL (≈ 0.613 µM) | 128 µg/mL (≈ 78.4 µM) | 8 µg/mL (≈ 4.9 µM) | 4 µg/mL (≈ 2.45 µM) | 0.5 µg/mL (≈ 0.306 µM) |  |  |  |
| CCCCCCCCCC(=O)N[C@@H](Cc1c[nH]c2ccccc12)C(=O)N[C@H](CC(N)=O)C(=O)N[C@@H](CC(=O)O)C(=O)N[C@@H]1C(=O)NCC(=O)N[C@@H](CCCN)C(=O)N[C@@H](CC(=O)O)C(=O)N[C@H](C)C(=O)N[C@@H](CC(=O)O)C(=O)NCC(=O)N[C@H](CO)C(=O)N[C@@H]([C@H](C)CC(=O)O)C(=O)N[C@@H](CC(=O)c2ccccc2N)C(=O)O[C@@H]1C | 0.5 µg/mL (≈ 0.309 µM) | 2 µg/mL (≈ 1.23 µM) | 0.25 µg/mL (≈ 0.154 µM) | 64 µg/mL | 32 µg/mL (≈ 19.7 µM) | 2 µg/mL (≈ 1.23 µM) | 1 µg/mL (≈ 0.617 µM) | 128 | 128 µg/mL (≈ 79 µM) | 0.5 µg/mL (≈ 0.309 µM) | 128 µg/mL (≈ 79 µM) | 16 µg/mL (≈ 9.87 µM) | 4 µg/mL (≈ 2.47 µM) | 1 µg/mL (≈ 0.617 µM) |  |  |  |
| CN[C@H](CC(C)C)C(=O)N[C@H]1C(=O)N[C@@H](CC(N)=O)C(=O)N[C@H]2C(=O)N[C@H]3C(=O)N[C@H](C(=O)N[C@H](C(=O)O)c4cc(O)cc(O)c4-c4cc3ccc4O)[C@H](O)c3ccc(c(Cl)c3)Oc3cc2cc(c3O[C@@H]2O[C@H](CO)[C@@H](O)[C@H](O)[C@H]2O[C@H]2C[C@](C)(N)[C@H](O)[C@H](C)O2)Oc2ccc(cc2Cl)[C@H]1O [VANCOMYCIN] |  |  |  |  |  |  |  |  |  |  |  |  |  |  | 9 | 1.81e+07 | 285000 |
